The source made the active and inactive calls. No cut-off for these calls is given here.
Key:
Tubulin (Sus scrofa) [1] = target: T1, Tubulin (Sus scrofa) (UniProt P02554+P02550); assay: Binding affinity to porcine tubulin at 2 uM incubated for 30 mins followed by UV irradiation at 365 nm at distance of 10 cm on ice by SDS-PAGE analysis in presence of colchicine; assay type: protein assay
Summary of the method: (§1)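 Competition labelling. […] Probe (2 µM, 2% DMSO final) was then added for 30 min at 37 °C. Irradiated at 365 nm, 10 cm, on ice for 30 s. Read by 10% SDS–PAGE and streptavidin–HRP/ECL blot.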

HT-29 [2] = assay: Cytotoxicity against human HT-29 cells after 72 hrs by XTT/PMS method; assay type: functional, cell-based; settings: HT-29, 72 h
Summary of the method: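 HT-29 colorectal adenocarcinoma cells in McCoy's 5A with 10% FBS, seeded at 5000 cells/well the day before. DMSO stocks serially diluted to 20 µM–2 pM final, exposed 72 h. XTT 0.1 mg/mL with 25 µM PMS added for 1 h. Formazan read at 492 nm, corrected at 690 nm. IC50 from triplicate experiments.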

Tubulin = Tubulin (Sus scrofa, UniProt P02554+P02550); assay: Binding affinity to porcine tubulin after 1 hr by spectrofluorometric analysis; assay type: protein assay
Summary of the method: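 Purified porcine tubulin (0.5 µM) in MES buffer pH 6.8 at 37 °C, titrated with compound. Kd derived from the quenching titration.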

Tubulin (Sus scrofa) [3] = target: T1, Tubulin (Sus scrofa); assay: Binding affinity to porcine tubulin at 2 uM incubated for 30 mins by SDS-PAGE analysis; assay type: protein assay
Summary of the method: (§2)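 Tubulin (2 µM) in MES buffer pH 6.8 with 1 mM GTP and 2% DMSO, incubated with compound 30 min at 37 °C. Irradiated at 365 nm, 10 cm, on ice, 0–30 s. Separated by 10% SDS–PAGE and blotted to PVDF. Labelled tubulin detected with streptavidin–HRP/ECL chemiluminescence.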

Tubulin (Sus scrofa) [4] = target: T1, Tubulin (Sus scrofa); assay: Binding affinity to porcine tubulin at 2 uM incubated for 30 mins followed by UV irradiation at 365 nm at distance of 10 cm on ice by SDS-PAGE analysis in presence of D-biotin; assay type: protein assay; summary of the method: as §1
Tubulin (Sus scrofa) [5] = target: T1, Tubulin (Sus scrofa); assay: Binding affinity to porcine tubulin at 2 uM incubated for 30 mins followed by UV irradiation at 365 nm at distance of 10 cm on ice by SDS-PAGE analysis; assay type: protein assay; settings: TDE = time-dependent effect; summary of the method: as §2
HT-29 [6] = assay: Ratio of compound IC50 to plinabulin IC50 for human HT-29 cells; assay type: functional
Tubulin (Sus scrofa) [7] = target: T1, Tubulin (Sus scrofa); assay: Ratio of compound Kd to plinabulin Kd for porcine tubulin; assay type: protein assay
Tubulin (Sus scrofa) [8] = target: T1, Tubulin (Sus scrofa); assay: Binding affinity to porcine tubulin at 2 uM incubated for 30 mins followed by UV irradiation at 365 nm at distance of 10 cm on ice by SDS-PAGE analysis in presence of plinabulin; assay type: protein assay; summary of the method: as §1
Tubulin (Sus scrofa) [9] = target: T1, Tubulin (Sus scrofa); assay: Binding affinity to porcine tubulin incubated for 30 mins followed by UV irradiation at 365 nm for 30 seconds at distance of 10 cm on ice by SDS-PAGE analysis; assay type: protein assay; summary of the method: as §2

T1 sequence (P02550 whole entry, looked up): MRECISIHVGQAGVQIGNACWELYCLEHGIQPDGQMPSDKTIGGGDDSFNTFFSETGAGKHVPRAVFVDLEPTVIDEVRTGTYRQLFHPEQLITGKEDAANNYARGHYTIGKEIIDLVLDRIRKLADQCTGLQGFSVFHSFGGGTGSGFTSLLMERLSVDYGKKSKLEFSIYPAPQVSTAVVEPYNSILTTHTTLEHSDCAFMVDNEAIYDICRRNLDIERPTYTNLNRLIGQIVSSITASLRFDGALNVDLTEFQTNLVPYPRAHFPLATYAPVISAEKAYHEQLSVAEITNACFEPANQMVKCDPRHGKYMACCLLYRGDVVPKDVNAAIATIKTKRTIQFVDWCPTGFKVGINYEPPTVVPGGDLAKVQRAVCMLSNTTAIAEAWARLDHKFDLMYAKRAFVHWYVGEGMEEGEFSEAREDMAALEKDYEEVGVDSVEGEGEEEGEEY
T1 sequence (P02554 whole entry, looked up): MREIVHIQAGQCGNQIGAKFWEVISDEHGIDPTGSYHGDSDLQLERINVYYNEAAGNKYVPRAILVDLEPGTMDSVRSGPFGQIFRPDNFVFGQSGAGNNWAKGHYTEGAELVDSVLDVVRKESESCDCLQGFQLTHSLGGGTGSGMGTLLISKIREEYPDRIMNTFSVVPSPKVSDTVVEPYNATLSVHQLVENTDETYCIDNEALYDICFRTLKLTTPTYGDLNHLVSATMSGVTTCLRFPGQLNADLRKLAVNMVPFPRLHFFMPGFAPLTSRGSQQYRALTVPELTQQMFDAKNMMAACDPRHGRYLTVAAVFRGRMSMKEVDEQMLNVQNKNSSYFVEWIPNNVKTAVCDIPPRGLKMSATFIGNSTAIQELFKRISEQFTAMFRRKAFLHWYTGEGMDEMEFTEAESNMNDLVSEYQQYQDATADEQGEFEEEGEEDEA

Activity (Tubulin (Sus scrofa) [1]) | Kd (Tubulin) | Activity (Tubulin (Sus scrofa) [3]) | Activity (Tubulin (Sus scrofa) [4]) | Activity (Tubulin (Sus scrofa) [5]) | Ratio (Tubulin (Sus scrofa) [7]) | Activity (Tubulin (Sus scrofa) [8]) | Activity (Tubulin (Sus scrofa) [9]) | SMILES | IC50 (HT-29 [2]) | Ratio IC50 (HT-29 [6])
inactive | 17900 nM | inactive | inactive | tde | 17 | inactive | Dose-dependent effect | CC(C)(Cc1cn(CCCNC(=O)CCCCCNC(=O)CCCCCNC(=O)CCCC[C@@H]2SC[C@@H]3NC(=O)N[C@@H]32)nn1)c1ocnc1/C=c1\[nH]c(=O)/c(=C/c2cccc(C(=O)c3ccccc3)c2)[nH]c1=O (stereo in doubt) | 9790 nM | 725
– | – | – | – | – | – | – | – | COc1cc2c(c(OC)c1OC)-c1ccc(OC)c(=O)cc1[C@@H](NC(C)=O)CC2 [COLCHICINE] | 16.6 nM | –
– | – | – | – | – | – | – | – | CC(C)(C)c1[nH]cnc1/C=c1\[nH]c(=O)/c(=C/c2ccccc2)[nH]c1=O [PLINABULIN] | 13.5 nM | –

— ChEMBL document CHEMBL1641522 (Bioorg Med Chem, 2011)
